{
  "source": "paper PMC2948583",
  "about": "(Journal of proteome research, 2010)",
  "key": {"[1]": {"tested_on": "whole saliva supernatant proteases", "test": "Proteolysis of purified statherin in pooled whole saliva supernatant", "type": "in vitro ADME, human", "conditions": "WSS boiled to abolish protease activities; statherin 400 µg/ml; 37°C; RP-HPLC", "outline": "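Supernatant from pooled stimulated whole saliva (14,000 × g, 20 min, 4°C), boiled to abolish protease activity. Parotid-derived purified statherin added to 400 µg/ml final. Incubated at 37°C and sampled at 0, 1, 3, 5 and 7 h. Aliquots boiled 10 min, diluted in 0.1% TFA, and analysed by analytical C-18 RP-HPLC (0–55% of 80% acetonitrile/0.1% TFA over 74 min). Intact statherin peak area integrated.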"}, "[2]": {"tested_on": "whole saliva proteases", "test": "Proteolysis of purified statherin in pooled whole saliva", "type": "in vitro ADME, human", "conditions": "WS boiled to abolish protease activities; statherin 400 µg/ml; 37°C; RP-HPLC", "outline": "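Pooled Parafilm-stimulated whole saliva from four healthy donors, boiled to abolish protease activity. Statherin, purified from parotid secretion by zinc precipitation and RP-HPLC, added to 400 µg/ml final. Incubated at 37°C and sampled at 0, 10, 30, 60 and 90 min. Aliquots boiled 10 min, diluted in 0.1% TFA, and run on analytical C-18 RP-HPLC (0–55% buffer B over 74 min). Intact statherin peak integrated.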"}},
  "data": [
    {"substance": "statherin (DSSEEKFLRRIGRFGYGYGPYQPVPEQPLYPQPYQPQYQQYTF; UniProt P02808 20-62, looked up)", "values": [
      {"measurement": "Stability of statherin in boiled WSS (control)", "setting": "[1]", "result": "remained intact"},
      {"measurement": "Stability of statherin in boiled WS (control)", "setting": "[2]", "result": "remained intact"}
    ]}
  ]
}
